Assay results taken from ChEMBL document CHEMBL1122233, “Antihypertensive 9-substituted 1-oxa-4,9-diazaspiro[5.5]undecan-3-ones” (J Med Chem, 1983).

What was measured:
[1] = tested on: Rattus norvegicus; assay: (§1) Percentage fall in systolic blood pressure after 4 hr at 25 mg/kg given perorally; format: functional, organism-based; set-up: dose 25 mg/kg; settings: Artery
Summary of the method: (§2)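 Male Okamoto-Aoki spontaneously hypertensive rats, trained, in groups of four matched for mean systolic pressure; five treated groups and one vehicle control run concurrently. Oral dosing in water (solution or suspension, 0.1 mL/10 g) on two consecutive mornings. On day 2, rats were restrained at 30.0 ± 1.0 °C and tail-cuff systolic pressure recorded at 1–4 h; percent fall versus control, 1-tail t test, p ≤ 0.05.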

[2] = tested on: Rattus norvegicus; assay: as §1; format: functional, Artery; settings: route oral; summary of the method: as §2
[3] = tested on: Rattus norvegicus; assay: Percentage fall in systolic blood pressure after 1 hr at 6.25 mg/kg given perorally; format: functional, Artery; settings: route oral
Summary of the method: (§3)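 Male Okamoto-Aoki SHR, four per group, with a concurrent vehicle control group. Oral dosing in water (0.1 mL/10 g) on two consecutive mornings. After the day-2 dose, rats were restrained in a 30 °C chamber. Tail-cuff systolic pressure was taken at 1-4 h from four traces per rat. Result is % decrease versus control mean, by 1-tailed t test, p ≤ 0.05.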

[4] = tested on: Rattus norvegicus; assay: Percentage fall in systolic blood pressure after 4 hr at 6.25 mg/kg given perorally; format: functional, organism-based; set-up: dose 6.25 mg/kg; settings: Artery; summary of the method: as §2
[5] = tested on: Rattus norvegicus; assay: Percentage fall in systolic blood pressure after 2 hr at 6.25 mg/kg given perorally; format: functional, Artery; settings: route oral; summary of the method: as §2
[6] = tested on: Rattus norvegicus; assay: Percentage fall in systolic blood pressure after 1 hr at 25 mg/kg given perorally; format: functional, Artery; settings: route oral; summary of the method: as §2
[7] = tested on: Rattus norvegicus; assay: Percentage fall in systolic blood pressure after 3 hr at 25 mg/kg given perorally; format: functional, Artery; settings: route oral; summary of the method: as §2
[8] = tested on: Rattus norvegicus; assay: Percentage fall in systolic blood pressure after 2 hr at 25 mg/kg given perorally; format: functional, Artery; settings: route oral; summary of the method: as §2
[9] = tested on: Rattus norvegicus; assay: Percentage fall in systolic blood pressure after 3 hr at 6.25 mg/kg given perorally; format: functional, Artery; settings: route oral; summary of the method: as §2
[10] = tested on: Rattus norvegicus; assay: Percentage fall in systolic blood pressure after 2 hours at 3.1 mg/kg given perorally; format: functional, Artery; settings: route oral; summary of the method: as §2
[11] = tested on: Rattus norvegicus; assay: Percentage fall in systolic blood pressure after 1 hours at 3.1 mg/kg given perorally; format: functional, Artery; settings: route oral; summary of the method: as §2
[12] = tested on: Rattus norvegicus; assay: Percentage fall in systolic blood pressure after 2 hours at 12.5 mg/kg given perorally; format: functional, Artery; settings: route oral; summary of the method: as §3
[13] = tested on: Rattus norvegicus; assay: Percentage fall in systolic blood pressure after 1 hours at 12.5 mg/kg given perorally; format: functional, Artery; settings: route oral; summary of the method: as §2
[14] = tested on: Rattus norvegicus; assay: Percentage fall in systolic blood pressure after 3 hours at 3.1 mg/kg given perorally; format: functional, organism-based; set-up: dose 3.1 mg/kg; settings: Artery; summary of the method: as §2
[15] = tested on: Rattus norvegicus; assay: Percentage fall in systolic blood pressure after 4 hours at 12.5 mg/kg given perorally; format: functional, Artery; settings: route oral; summary of the method: as §3
[16] = tested on: Rattus norvegicus; assay: Percentage fall in systolic blood pressure after 4 hours at 3.1 mg/kg given perorally; format: functional, organism-based; set-up: dose 3.1 mg/kg; settings: Artery; summary of the method: as §2
[17] = tested on: Rattus norvegicus; assay: Percentage fall in systolic blood pressure after 3 hours at 12.5 mg/kg given perorally; format: functional, Artery; settings: route oral; summary of the method: as §3

SMILES: CN1CC2(CCN(CC(O)C3COc4ccccc4O3)CC2)OCC1=O (stereo in doubt; 60)
- Decrease in SBP [1]: Not significant

SMILES: O=C1COC2(CCN(CC3COc4ccccc4O3)CC2)CN1 (configuration not stated)
- Decrease in SBP [2]: 38%
- Decrease in SBP [3]: 38%
- Decrease in SBP [4]: Not significant
- Decrease in SBP [5]: 36%
- Decrease in SBP [6]: 53%
- Decrease in SBP [7]: 40%
- Decrease in SBP [8]: 49%
- Decrease in SBP [9]: 21%

SMILES: CN1CC2(CCN(CCCC(=O)c3ccc(F)cc3)CC2)OCC1=O
- Decrease in SBP [10]: 27%
- Decrease in SBP [11]: 26%
- Decrease in SBP [12]: 37%
- Decrease in SBP [13]: 46%
- Decrease in SBP [14]: Not significant
- Decrease in SBP [15]: 19%
- Decrease in SBP [16]: Not significant
- Decrease in SBP [17]: 25%
